We go through two molecules from paper PMC3545439 (Investigational new drugs, 2010).

Data set [1] can be described thus: Flavopiridol plasma pharmacokinetics in patients. It counts as in vivo, human.
In data set [2] the test system is patients with advanced solid tumors. As to the kind of experiment: Phase I dose escalation: toxicity. It counts as in vivo, human. The gist of the method:
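Open-label, non-randomized 3+3 escalation in groups of 3–6, outpatient, with no intra-patient escalation. […] DLT was grade 4 hematologic or grade 3–4 non-hematologic toxicity (including diarrhea despite prophylaxis), or delay allowing fewer than 2 treatments in weeks 1–3. MTD was one level below the dose at which ≥2 patients had first-cycle DLT.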

The test system of the next data set is patients. Particulars: PO daily × 3 days, every 14 days, with infusional fluorouracil and leucovorin; cited from earlier work.
A short description of data set [3]: Vorinostat serum pharmacokinetics in patients. Format: in vivo, human.
The conditions of data set [4]: cited from earlier work.
For data set [5] the following is noted: cited from earlier work. This is another data set of the same source.

Read-outs that look alike come from different tables or passages of the source.

As for `CN1CC[C@H](c2c(O)cc(O)c3c(=O)cc(-c4ccccc4Cl)oc23)[C@H](O)C1` [flavopiridol], in data set [1] (human, plasma, intravenous), the highest level (Cmax) was 3.92 µM. In addition, the “patients achieving flavopiridol Cmax of ≥2 μM” value in data set [1] (patients tested (20)) is on record as 90%. The “maximum tolerated dose (MTD), flavopiridol” value in data set [2] (21-d schedule, bolus over 1 hr days 2 and 9, with vorinostat 600 mg/d) is reported as 60 mg/m^2; in data set [2] (28-d schedule, split dose days 2 and 16, with vorinostat 800 mg/d), 30 mg/m^2 over 30 min followed by 30 mg/m^2 over 4 h.

Turning to `O=C(CCCCCCC(=O)Nc1ccccc1)NO` [vorinostat, suberoylanilide hydroxamic acid], in the data set on patients, the MTD of vorinostat was 1,700 mg. Further, in data set [3] (800 mg dose level (MTD)), the “patients achieving vorinostat Cmax ≥2.5 μM” value stood at 86%. Moreover, the “increase of vorinostat Cmax by flavopiridol” value in data set [3] (cycle 1 versus cycle −1, all patients, 95% CI 11%–43%) is 27%. Besides, the “vorinostat level that enhances chemotherapy in vitro” value in data set [4] was more than 2.5 µM. Besides, the “maximum tolerated dose (MTD) of vorinostat” value is 600 mg/day in data set [2] (21-d schedule: days 1–3 and 8–10, with flavopiridol 60 mg/m^2 over 1 hr days 2 and 9); 800 mg/day in data set [2] (28-d schedule: days 1–3 and 15–17, with split-dose flavopiridol days 2 and 16). Moreover, the Cmax (commonly the peak of the concentration-time curve) was less than 2 µM in data set [5] (read-out: average Cmax, vorinostat in combination with carboplatin and paclitaxel or FOLFOX); approximately 2.5 µM in data set [5] (standard dose 400 mg PO daily continuously); more than 30 µM in data set [5] (vorinostat 900 mg/m^2 IV daily × 3 days every 3 weeks).
